Assay results as given in PubChem BioAssay AID492983 (Johns Hopkins Ion Channel Center, 2010).

Target: Short transient receptor potential channel 4 (Mus musculus) (UniProt Q9QUQ5)
Experiment: TRPC4 channel current block, SAR follow-up, orthogonal assay, cell-based, manual patch clamp, HEK TRPC4beta/mu-opioid (AID 492983)
Settings: whole-cell patch clamp currents, at 1 µM, stronger effect = higher value
Summary of the method: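 System: HEK293 cells expressing TRPC4beta and mu-opioid receptor; buffer or medium: pipette solution with ~400 nM free Ca2+, external solution pH 7.4; also added: 10 µM carbachol with 0.1 µM DAMGO; times: compound pretreatment longer than 2 min before agonists, 22 °C; measured by: whole-cell voltage-clamp recording with voltage ramps; benchmarks: compound-free cells as reference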

Sequence of Short transient receptor potential channel 4 (Mus musculus) (Q9QUQ5 whole entry, looked up): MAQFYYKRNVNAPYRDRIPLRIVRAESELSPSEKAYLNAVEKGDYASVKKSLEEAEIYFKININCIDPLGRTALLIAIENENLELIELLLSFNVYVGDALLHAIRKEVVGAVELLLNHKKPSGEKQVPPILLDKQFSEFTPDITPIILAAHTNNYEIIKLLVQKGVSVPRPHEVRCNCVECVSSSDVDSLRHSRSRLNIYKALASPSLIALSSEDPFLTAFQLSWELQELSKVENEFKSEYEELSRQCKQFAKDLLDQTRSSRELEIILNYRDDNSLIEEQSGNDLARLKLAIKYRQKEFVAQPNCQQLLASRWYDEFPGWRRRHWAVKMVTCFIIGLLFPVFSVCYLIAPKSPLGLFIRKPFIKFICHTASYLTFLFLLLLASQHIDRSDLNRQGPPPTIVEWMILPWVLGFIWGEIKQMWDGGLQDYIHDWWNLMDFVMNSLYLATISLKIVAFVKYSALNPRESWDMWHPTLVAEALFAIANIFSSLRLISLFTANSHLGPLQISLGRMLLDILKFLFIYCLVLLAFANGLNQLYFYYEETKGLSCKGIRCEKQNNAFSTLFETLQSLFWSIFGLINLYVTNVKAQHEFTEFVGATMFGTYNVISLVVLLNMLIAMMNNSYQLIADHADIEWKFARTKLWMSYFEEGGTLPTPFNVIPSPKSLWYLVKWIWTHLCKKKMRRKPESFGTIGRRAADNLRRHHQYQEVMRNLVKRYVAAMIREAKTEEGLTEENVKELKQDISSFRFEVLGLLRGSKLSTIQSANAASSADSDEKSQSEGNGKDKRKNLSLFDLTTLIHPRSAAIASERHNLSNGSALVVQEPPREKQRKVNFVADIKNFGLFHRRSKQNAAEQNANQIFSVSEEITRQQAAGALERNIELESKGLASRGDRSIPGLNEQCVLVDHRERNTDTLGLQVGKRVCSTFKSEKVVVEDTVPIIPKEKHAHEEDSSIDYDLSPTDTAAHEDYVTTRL

**Q.** `Cc1cc(N2CCCCC2)nc2ccccc12` was tested. Which inhibition at -100 mV did it give?
**A.** 69.5%

**Q.** What about the inhibition at +100 mV (measured here: outward current at +100 mV) of the same compound?
**A.** 29.2%
